# Measurements pooled from the literature.
# Protocols differ between the studies behind these lines.
# Target: Dual specificity tyrosine-phosphorylation-regulated kinase 1B (DYRK1B, Homo sapiens, UniProt Q9Y463)
# Technique: competition with immobilised ligand
Structure (SMILES),read-out,tested at,remaining binding
CNCc1ccccc1-c1csc([C@H](C)Nc2nc(C)nc3cc(OC)c(OC)cc23)c1,cell-free assay,1 µM,55%
O=C(NCCCN1CCOCC1)c1ccc(Nc2ncc(Cl)c(-c3ccc(Cl)s3)n2)cc1,binding,1 µM,13%
COc1cnc(Nc2cccc(S(N)(=O)=O)c2)nc1N1CCN(c2ccccc2)CC1,binding,1 µM,100%
N#Cc1ccccc1CSc1nnc2c(n1)[nH]c1ccccc12,binding,10 µM,74%
Nc1ncc2c(n1)-c1c([nH]c3ccc(C#CC4CC4)cc13)CCCC2,binding,1 µM,77%
Cc1cc(-n2nc(Cc3cc(F)cc(C(F)(F)F)c3)nc2C)ccc1C(N)=O,cell-free assay,1 µM,100%
C=CC(=O)N1CCC(C(=O)NCC(=O)N2CCN(c3nc(-c4cnc(N)nc4C(F)F)nc(N4CCOCC4)n3)CC2)CC1,binding,1 µM,98%
O=C(c1ccc(Nc2nccc(-c3cc4ccccc4s3)n2)cc1)N1CCC(N2CCCC2)CC1,binding,1 µM,99%
COc1ccc2c(c1)O[C@@H](c1ccc(OC)c(OC)c1)C[C@H]2NC(=O)C1(c2ccc3c(c2)OC(F)(F)O3)CC1,cell-free assay,1 µM,100%
Cc1cnc(Nc2ccc(C(=O)N3CCC(N4CCCC4)CC3)cc2)nc1-c1cc2ccccc2s1,binding,1 µM,43%
C[C@@H](c1ccc(-n2cnc3c(N)ncnc32)cc1)N1CCc2nn(C)c(Cc3ccccc3)c2C1=O,binding,0.1 µM,91%
CCC(=O)N[C@@H]1CC[C@H](C(=O)N(C)c2ccc(-c3nc4ccccc4o3)cc2)C1,cell-free assay,1 µM,36%
O=C(Nc1c[nH]nc1C(=O)NC1CCNCC1)c1cc(F)cc(F)c1,binding,1 µM,100%
CN(C)c1ncnc(-c2ccc3nc(Nc4cc(CN5CCN(C(=O)CC(F)(F)F)CC5)ccn4)[nH]c3c2)c1Cl,cell-free assay,1 µM,100%
CCN1CCN(Cc2ccc(C(=O)Nc3ccc(C)c(Oc4ccc5c(c4)CC(=O)N5)c3)cc2C(F)(F)F)CC1,binding,1 µM,95%
